Legend:
Format in all cases: functional, cell-based
NCI-H460 = experiment: Cytotoxicity against human NCI-H460 cells after 4 days; settings: NCI-H460, 96 h
HCT-116 = experiment: Cytotoxicity against human HCT116 cells after 4 days; settings: HCT-116, 96 h
Summary of the method: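 HCT116 cells seeded as single-cell suspension at 2×10^3 cells/well onto serially diluted compounds, cultured 4 days; growth read with a cell counting kit. IC50 taken as concentration giving 50% growth inhibition relative to untreated control.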

DLD-1 = experiment: Cytotoxicity against human DLD1 cells after 4 days; settings: DLD-1, 96 h
QG-56 = experiment: Cytotoxicity against human QG56 cells after 4 days; settings: QG-56, 96 h

## COc1cc2c(cc1O)CCN[C@]21CS[C@@H]2c3c(OC(C)=O)c(C)c4c(c3[C@H](COC1=O)N1[C@@H]2[C@H]2c3c(cc(C)c(OC)c3O)C[C@@H]([C@@H]1C#N)N2C)OCO4 [ECTEINASCIDIN 770]
NCI-H460
  IC50: 0.64 nM
HCT-116
  IC50: 1.2 nM
DLD-1
  IC50: 2.4 nM
QG-56
  IC50: 3.9 nM

## C/C=C(/C)C(=O)OC[C@H]1C2=C(C[C@H]3[C@H]4C5=C(C[C@@H]([C@H](C#N)N13)N4C)C(=O)C(C)=C(OC)C5=O)C(=O)C(C)=C(OC)C2=O [RENIERAMYCIN M]
NCI-H460
  IC50: 5.9 nM
HCT-116
  IC50: 7.9 nM
DLD-1
  IC50: 9.6 nM
QG-56
  IC50: 19 nM

## C/C=C(/C)C(=O)OC[C@H]1C2=C(C[C@H]3[C@H]4c5c(O)c(OC)c(C)c(O)c5[C@H](O)[C@@H]([C@H](C#N)N13)N4C)C(=O)C(C)=C(OC)C2=O [RENIERAMYCIN N]
NCI-H460
  IC50: 6.7 nM
HCT-116
  IC50: 5.6 nM
DLD-1
  IC50: 5.7 nM
QG-56
  IC50: 11 nM

## C/C=C(/C)C(=O)OC[C@H]1C2=C(C[C@H]3[C@H]4C5=C(C(=O)C(C)=C(OC)C5=O)[C@H](O)[C@@H]([C@H](C#N)N13)N4C)C(=O)C(C)=C(OC)C2=O [RENIERAMYCIN O]
HCT-116
  IC50: 28 nM
QG-56
  IC50: 40 nM

## COC1=C(C)C(=O)C2=C(C1=O)[C@@H]1[C@@H]3CC4=C(C(=O)C(OC)=C(C)C4=O)[C@H](CNC(=O)C(C)=O)N3[C@@H](C#N)[C@H](C2)N1C [SAFRAMYCIN A]
NCI-H460
  IC50: 2.1 nM
HCT-116
  IC50: 0.4 nM
DLD-1
  IC50: 0.6 nM
QG-56
  IC50: 5.5 nM
